Test results from ChEMBL document CHEMBL1125485, “Inhibitors of blood platelet cAMP phosphodiesterase. 2. Structure-activity relationships associated with 1,3-dihydro-2H-imidazo[4,5-b]quinolin-2-ones substituted with functionalized side chains” (J Med Chem, 1992).

Experiments:
[1] = target: Phosphodiesterase 3 (Homo sapiens, UniProt Q14432+Q13370); test: Inhibition of human platelet PDE by inhibiting cyclic Adenosine monophosphate (cAMP) hydrolysis
[2] = species: Oryctolagus cuniculus; test: Inhibition of platelet aggregation using collagen as activating agent in rabbit platelet rich plasma (PRP); assay type: functional
Procedure, shortened: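 Rabbit platelet-rich plasma, aggregation triggered by ADP or collagen after 3 min preincubation of PRP with drug. Single or duplicate determinations, reference agent included.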

[3] = target: cGMP-dependent 3',5'-cyclic phosphodiesterase (Homo sapiens, UniProt O00408); test: Inhibition of human platelet PDE by inhibiting cyclic Guanosine monophosphate (cGMP) hydrolysis
Chain of cGMP-dependent 3',5'-cyclic phosphodiesterase (O00408 whole entry): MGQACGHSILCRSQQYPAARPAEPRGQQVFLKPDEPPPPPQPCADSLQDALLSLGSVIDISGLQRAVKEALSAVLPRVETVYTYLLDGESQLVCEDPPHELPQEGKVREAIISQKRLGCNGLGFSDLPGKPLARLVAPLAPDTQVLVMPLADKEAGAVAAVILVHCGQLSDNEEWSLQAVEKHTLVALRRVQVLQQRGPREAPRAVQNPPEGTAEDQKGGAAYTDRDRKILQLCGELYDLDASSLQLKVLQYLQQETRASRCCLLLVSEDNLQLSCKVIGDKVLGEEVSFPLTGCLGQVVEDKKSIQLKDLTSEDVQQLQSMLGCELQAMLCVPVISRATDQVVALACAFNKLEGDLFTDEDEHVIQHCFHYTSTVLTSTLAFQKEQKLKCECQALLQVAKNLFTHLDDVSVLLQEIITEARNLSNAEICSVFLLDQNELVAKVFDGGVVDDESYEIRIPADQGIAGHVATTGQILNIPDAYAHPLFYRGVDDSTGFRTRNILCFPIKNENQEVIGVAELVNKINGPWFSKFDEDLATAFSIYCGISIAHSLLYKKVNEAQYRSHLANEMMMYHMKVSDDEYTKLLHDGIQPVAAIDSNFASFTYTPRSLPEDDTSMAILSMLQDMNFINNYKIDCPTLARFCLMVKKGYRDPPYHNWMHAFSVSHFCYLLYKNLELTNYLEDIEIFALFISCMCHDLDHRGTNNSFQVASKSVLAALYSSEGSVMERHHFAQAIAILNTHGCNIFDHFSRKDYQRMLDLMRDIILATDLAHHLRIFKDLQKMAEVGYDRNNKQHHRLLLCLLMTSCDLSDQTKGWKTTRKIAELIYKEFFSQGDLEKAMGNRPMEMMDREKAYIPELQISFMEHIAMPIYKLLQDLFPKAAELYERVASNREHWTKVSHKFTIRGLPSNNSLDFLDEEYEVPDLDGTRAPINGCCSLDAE

[4] = species: Rattus norvegicus; test: Oral efficacy in rats using the ex vivo aggregatory protocol; assay type: functional
Procedure, shortened: (§1)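 Rats given compound orally, then ADP-induced platelet aggregation measured ex vivo.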

[5] = system: Rattus norvegicus; test: Percent inhibition of oral efficacy in rats using the ex vivo aggregatory protocol at 10 mg/kg; assay type: functional; procedure, shortened: as §1

Row | SMILES | IC50 [1] | EC50 [2] | IC50 [3] | ED50 [4] | inhibition in vivo at 10 mg/kg [5]
1 | O=C(O)CN(C(=O)CCCOc1ccc2[nH]c3nc(O)nc-3cc2c1)C1CCCCC1 | 0.3 nM | 460 nM | – | – | –
2 | COC(=O)CCCCOc1ccc2nc3nc(O)n(C)c3cc2c1 | 5000 nM | – | 100000 nM | – | –
3 | CN(C(=O)CCCCOc1ccc2[nH]c3nc(O)nc-3cc2c1)C1CCCCC1 | 2 nM | 0.2 nM | 5000 nM | – | –
4 | O=C(CCCOc1ccc2nc3[nH]c(=O)[nH]c3cc2c1)N1CCOCC1 | – | 20 nM | 40000 nM | – | –
5 | COC(=O)CCCCOc1ccc2[nH]c3nc(O)nc-3cc2c1 | – | – | > 100000 nM | – | –
6 | O=C(O)C1CCN(C(=O)CCCOc2ccc3[nH]c4nc(O)nc-4cc3c2)CC1 | 20 nM | 180 nM | – | – | –
7 | O=C(O)CCCCCOc1ccc2[nH]c3nc(O)nc-3cc2c1 | 4 nM | 950 nM | 7000 nM | – | –
8 | CN(C(=O)CCCOc1ccc2c(c1)CN1CC(=O)NC1=N2)C1CCCCC1 [LIXAZINONE] | 3 nM | 80 nM | – | – | –
9 | CCOC(=O)CN(C(=O)CCCOc1ccc2[nH]c3nc(O)nc-3cc2c1)C1CCCCC1 | 2 nM | 9 nM | 3000 nM | – | –
10 | O=c1[nH]c2cc3cc(OCCCS(=O)(=O)c4ccccc4)ccc3nc2[nH]1 | 2 nM | 50 nM | > 100000 nM | – | –
11 | O=C(CCCCc1ccc2[nH]c3nc(O)nc-3cc2c1)NC1CCCCC1 | 300 nM | 190 nM | – | – | –
12 | CN(C(=O)CCCOc1ccc2nc3nc(O)n(C)c3cc2c1)C1CCCCC1 | 200 nM | 40 nM | 8000 nM | – | –
13 | COC(=O)CCCOc1ccc2nc3[nH]c(=O)n(C)c3cc2c1 | – | – | 100000 nM | – | –
14 | COC(=O)CCCOc1ccc2nc3c(cc2c1)n(C)c(=O)n3C | 40000 nM | 54700 nM | – | – | –
15 | O=C(CCCOc1ccc2[nH]c3nc(O)nc-3cc2c1)NC1CCCCCC1 | 10 nM | 8 nM | – | 5.4 mg/kg | –
16 | CCOC(=O)CCCOc1ccc2c(c1)CN1CC(=O)NC1=N2 | 70 nM | – | – | – | –
17 | CNC(=O)CCCOc1ccc2[nH]c3nc(O)nc-3cc2c1 | 7 nM | 830 nM | – | < 10 mg/kg | 57%
18 | CCOCCOc1ccc2[nH]c3nc(O)nc-3cc2c1 | 50 nM | 1290 nM | – | – | –
19 | CC(O)CCCOc1ccc2[nH]c3nc(O)nc-3cc2c1 (stereo unspecified) | 100 nM | 70 nM | – | – | –
20 | CN(C(=O)CCCCCOc1ccc2nc3[nH]c(=O)[nH]c3cc2c1)C1CCCCC1 | 3 nM | 6 nM | 7000 nM | – | –

Row | SMILES | IC50 [1] | EC50 [2] | IC50 [3] | ED50 [4] | inhibition in vivo at 10 mg/kg [5]
21 | CCOC(=O)C1CCN(C(=O)CCCOc2ccc3[nH]c4nc(O)nc-4cc3c2)CC1 | 5 nM | 90 nM | 100000 nM | 9.6 mg/kg | –
22 | O=C(CCCCc1ccc2[nH]c3nc(O)nc-3cc2c1)NC12C[C@H]3C[C@@H](C1)C[C@@H](C2)C3 | 6 nM | 300 nM | – | – | –
23 | CCOC(=O)CCCOc1ccc2[nH]c3nc(O)nc-3cc2c1 | 20 nM | 20 nM | – | – | –
24 | Cn1c(O)nc2nc3ccc(OCCCC(=O)N4CCCCC4)cc3cc21 | – | 2440 nM | 60000 nM | – | –
25 | CN(C(=O)CCCOc1ccc2nc3nc(O)n(C)c3cc2c1)C1CCCCCC1 | 100 nM | 10 nM | 7000 nM | 10 mg/kg | –
26 | CC(=O)OCCOc1ccc2[nH]c3nc(O)nc-3cc2c1 | 30 nM | 70 nM | – | – | –
27 | OCCCc1ccc2[nH]c3nc(O)nc-3cc2c1 | 60 nM | 410 nM | – | – | –
28 | CC(=O)OCCCCOc1ccc2[nH]c3nc(O)nc-3cc2c1 | 40 nM | 320 nM | – | – | –
29 | Oc1nc2cc3cc(OCCCc4nnn[nH]4)ccc3[nH]c-2n1 | 3 nM | 1580 nM | – | – | –
30 | OCCOc1ccc2[nH]c3nc(O)nc-3cc2c1 | 20 nM | 4 nM | > 100000 nM | < 10 mg/kg | –
31 | Oc1nc2cc3cc(OCCCCc4nnnn4C4CCCCC4)ccc3[nH]c-2n1 | 4 nM | 45 nM | > 100000 nM | – | 44%
32 | O=C(CCCOc1ccc2[nH]c3nc(O)nc-3cc2c1)NC1CCCC1 | 20 nM | 4 nM | – | – | –
33 | O=C(O)CCCCc1ccc2[nH]c3nc(O)nc-3cc2c1 | 20 nM | 21000 nM | 10000 nM | – | –
34 | CN(C(=O)CCCCOc1ccc2nc3[nH]c(=O)[nH]c3cc2c1)C1CCCCCC1 | 0.4 nM | 2 nM | 5000 nM | – | –
35 | CC(=O)OCCCOc1ccc2[nH]c3nc(O)nc-3cc2c1 | 100 nM | 30 nM | – | – | –
36 | CN(C(=O)CCCCOc1ccc2nc3nc(O)n(C)c3cc2c1)C1CCCCC1 | 500 nM | – | 60000 nM | 10 mg/kg | –
37 | O=C(CCCCc1ccc2[nH]c3nc(O)nc-3cc2c1)N1CCCCC1 | 60 nM | 170 nM | – | – | –
38 | COC(=O)CCCOc1ccc2nc3c(cc2c1)nc(O)n3C | 2000 nM | 170 nM | – | – | –
39 | CN(C(=O)CCCOc1ccc2[nH]c3nc(O)nc-3cc2c1)C1CCCCCC1 | – | 5 nM | – | – | –
40 | NC(=O)CCCOc1ccc2[nH]c3nc(O)nc-3cc2c1 | 8 nM | 2520 nM | > 100000 nM | – | –

Row | SMILES | IC50 [1] | EC50 [2] | IC50 [3] | ED50 [4] | inhibition in vivo at 10 mg/kg [5]
41 | COC(=O)CCCCCOc1ccc2nc3[nH]c(=O)[nH]c3cc2c1 | 60 nM | 27 nM | > 100000 nM | – | –
42 | Cn1c(O)nc2nc3ccc(OCCCC(=O)O)cc3cc21 | 600 nM | > 106000 nM | 10000 nM | > 10 mg/kg | –
43 | CC(=O)CCCOc1ccc2[nH]c3nc(O)nc-3cc2c1 | 80 nM | 70 nM | – | – | –
44 | CN(C(=O)CCCCc1ccc2[nH]c3nc(O)nc-3cc2c1)C1CCCCC1 | 40 nM | 26 nM | – | – | –
45 | CCOC(=O)COc1ccc2[nH]c3nc(O)nc-3cc2c1 | – | 7600 nM | – | – | –
46 | CCOC(=O)CCc1ccc2[nH]c3nc(O)nc-3cc2c1 | 600 nM | 140 nM | – | – | –
47 | O=C(CCCOc1ccc2[nH]c3nc(O)nc-3cc2c1)NC12C[C@H]3C[C@@H](C1)C[C@@H](C2)C3 | 1 nM | 50 nM | 100000 nM | 4 mg/kg | –
48 | Cn1c(O)nc2nc3ccc(OCCCS(=O)(=O)c4ccccc4)cc3cc21 | 300 nM | 15100 nM | – | – | –
49 | Cn1c(=O)n(C)c2nc3ccc(OCCCC(=O)O)cc3cc21 | 4000 nM | 1250 nM | – | – | –
50 | Cn1c(O)nc2nc3ccc(OCCCCC(=O)O)cc3cc21 | 80 nM | > 100000 nM | 10000 nM | – | –
51 | CN(C(=O)CCCOc1ccc2nc3c(cc2c1)n(C)c(=O)n3C)C1CCCCC1 | 5000 nM | 13400 nM | – | – | –
52 | OCCCOc1ccc2[nH]c3nc(O)nc-3cc2c1 | 9 nM | 150 nM | 50000 nM | – | –
53 | O=C(CCCOc1ccc2nc3[nH]c(=O)[nH]c3cc2c1)NC1CCCCC1 | – | 7 nM | > 100000 nM | – | 31%
54 | COC(=O)CN(C(=O)CCCOc1ccc2[nH]c3nc(O)nc-3cc2c1)C1CCCCC1 | 0.5 nM | 2 nM | 5500 nM | 3 mg/kg | –
55 | N#CCCCCOc1ccc2[nH]c3nc(O)nc-3cc2c1 | 100 nM | 130 nM | – | – | –
56 | N#CCCCOc1ccc2[nH]c3nc(O)nc-3cc2c1 | 6 nM | 33 nM | – | – | –
57 | O=C(O)CCCCOc1ccc2nc3[nH]c(=O)[nH]c3cc2c1 | – | > 106000 nM | 30000 nM | – | –
58 | O=C(O)CCCOc1ccc2c(c1)CN1CC(=O)NC1=N2 | 40 nM | 3460 nM | – | – | –
59 | OCC(O)COc1ccc2[nH]c3nc(O)nc-3cc2c1 (stereo unspecified) | 20 nM | 64 nM | – | – | –
60 | Oc1nc2cc3cc(OCCCCc4nnn[nH]4)ccc3[nH]c-2n1 | 10 nM | 1010 nM | – | – | –
